Reference: ChEMBL document CHEMBL3243964, “Biomolecules bearing the S- or SeAsMe2 function: amino acid and steroid derivatives” (J Med Chem, 1979)
The source made the active and inactive calls. The calls are words filed in the database; no cut-off is given here.

What was measured:
L1210 [1] = assay: Carcinostatic activity against mouse L1210 cells allografted in mouse assessed as increase in survival at 100 mg/kg relative to control; assay type: functional
Mus musculus = species: Mus musculus; assay: Toxicity in mouse allografted with mouse L1210 cells; assay type: organism-based
L1210 [2] = assay: Carcinostatic activity against mouse L1210 cells allografted in mouse assessed as increase in survival at 50 mg/kg relative to control; assay type: functional
L1210 [3] = assay: Carcinostatic activity against mouse L1210 cells allografted in mouse assessed as increase in life span at 100 mg/kg relative to control; assay type: functional
Summary of the method: (§1)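 Mice bearing L1210 lymphoid leukemia, tested externally. Read-out is percent increased life span (ILS) of treated versus control animals at the dose shown in mg/kg.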

Staphylococcus aureus [4] = assay: Bacteriostatic activity against Staphylococcus aureus 209; assay type: functional
Staphylococcus aureus [5] = assay: Bacteriostatic activity against Staphylococcus aureus 209 cultured in nutrient broth; assay type: functional, organism-based
Summary of the method: (§2)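 Bacteria grown in nutrient broth with the compound. Read-out is inhibition of growth, with total inhibition scored. Gram-negative (K. pneumoniae) and Gram-positive strains were tested.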

L1210 [6] = assay: Carcinostatic activity against mouse L1210 cells allografted in mouse assessed as increase in life span at 500 mg/kg relative to control; assay type: functional; summary of the method: as §1
Klebsiella pneumoniae = assay: Bacteriostatic activity against Klebsiella pneumoniae; assay type: functional, organism-based; summary of the method: as §2

SMILES	T/C (L1210 [1])	Activity (Mus musculus)	T/C (L1210 [2])	Activity (L1210 [3])	inhibition zone (IZ) (Staphylococcus aureus [4])	growth inhibition (GI) (Staphylococcus aureus [5])	Activity (L1210 [6])	Activity (Klebsiella pneumoniae)
C[As](C)SCC[C@H](NC(=O)[C@@H](N)CCS[As](C)C)C(=O)O	144%	> 200 mg/kg	–	–	–	–	–	–
C[As](C)SCC[C@@H](CCCCC(=O)O)S[As](C)C	–	100 mg/kg	128%	33%	–	–	–	–
C[As](C)SCC(N)C(=O)O (racemic)	–	200 mg/kg	110%	–	15 mm	Active	–	–
C[As](C)SC[C@H](NC(=O)CC[C@H](N)C(=O)O)C(=O)NCC(=O)O [DARINAPARSIN]	164%	400 mg/kg	–	–	20 mm	Active	33%	Active
